{"data": "Results pooled from the literature", "sample": "plasma", "note": "Compare with care: the assays were run in different laboratories."}
{"SMILES": "CONC(=O)c1cccc2c1cc(C)n2-c1nc2c(c(NCc3ccccc3)n1)CCCN2", "test system": "male Sprague-Dawley rat", "conditions": "intravenous, 1 mg/kg, single dose", "half-life [h]": 3.13}
{"SMILES": "Cc1cc(S(=O)(=O)NC2CC(N3CCN(CC4CCN(c5cccc6c5n(C)c(=O)n6C5CCC(=O)NC5=O)CC4)CC3)C2)ccc1Nc1ncc(C(F)(F)F)c(N2CCC[C@](C)(O)C2)n1 (stereo partly shown)", "test system": "rat", "conditions": "intravenous, 2 mg/kg", "half-life [h]": 5.1}
{"SMILES": "Cc1nc(Nc2ncc(C(=O)Nc3c(C)cccc3Cl)s2)cc(N2CC[C@@H](N)C2)n1", "test system": "male Sprague-Dawley rat", "conditions": "intravenous, 1 mg/kg", "half-life [h]": 2.8}
{"SMILES": "COc1ccc(N(Cc2csc(-c3ccccc3)n2)C(=O)CCCCCC(=O)NO)cc1", "test system": "female Sprague-Dawley rat", "conditions": "intravenous, 5 mg/kg", "half-life [h]": 0.63}
{"SMILES": "C[C@H]1Oc2cc(cnc2N)-c2c(nn(C)c2C#N)CN(C)C(=O)c2ccc(F)cc21", "test system": "male Sprague-Dawley rat", "conditions": "oral, 10 mg/kg, single dose", "half-life [h]": 8.82}
{"SMILES": "Cc1cc(S(=O)(=O)NC2CC(N3CCN(CC4CCN(c5cccc6c5n(C)c(=O)n6C5CCC(=O)NC5=O)CC4)C4(CC4)C3)C2)ccc1Nc1ncc(C(F)(F)F)c(N2CCC[C@](C)(O)C2)n1 (stereo partly shown)", "test system": "rat", "conditions": "intravenous, 2 mg/kg", "half-life [h]": 3.5}
{"SMILES": "COc1cc(-c2cc(C(C)=O)n3ccccc23)c(OC)cc1Cn1ccnc1", "test system": "male Sprague-Dawley rat", "conditions": "oral, 5 mg/kg", "half-life [h]": 0.72}
{"SMILES": "CCOCC(=O)N1CCC[C@H](C(=O)NCc2nc(-c3ccc(C#N)nc3)cs2)C1", "test system": "male Sprague-Dawley rat", "conditions": "intravenous, 1 mg/kg", "half-life [h]": 1.8}
{"SMILES": "Cc1cc(S(=O)(=O)NC2CC(N3CC[C@@H](OC4CN(c5cccc6c5n(C)c(=O)n6C5CCC(=O)NC5=O)C4)[C@H](F)C3)C2)ccc1Nc1ncc(C(F)(F)F)c(N2CCC[C@](C)(O)C2)n1 (stereo partly shown)", "test system": "rat", "conditions": "intravenous, 2 mg/kg", "half-life [h]": 2.4}
{"SMILES": "COc1nc(-c2cccc(-c3ccccc3)c2C)ccc1CNCCNC(=O)CCCCCCCCCCC(=O)N1CCN(CCNC(=O)c2cc3c(=O)n4cccc(C)c4nc3n(CCc3cccs3)c2=N)CC1", "test system": "male Sprague-Dawley rat", "conditions": "intraperitoneal, 4 mg/kg", "half-life [h]": 4.7}
{"SMILES": "COCC(=O)N1CCC[C@H](C(=O)NCc2nc(-c3ccc(C#N)cc3)cs2)C1", "test system": "male Sprague-Dawley rat", "conditions": "intravenous, 1 mg/kg", "half-life [h]": 1.5}
{"SMILES": "CC(=O)O[C@@H]1CC[C@@]2(C)[C@@H](CC[C@]3(C)[C@@H]2C(=O)C=C2[C@@H]4[C@@H](C)[C@H](C)CC[C@]4(C)CC[C@]23C)[C@@]1(C)C(=O)O", "test system": "female Wistar rat", "conditions": "oral, 1 mg/kg, single dose", "half-life [h]": 9.9}
{"SMILES": "Cn1c(=O)c2[nH]cnc2n(C)c1=O", "test system": "male Sprague-Dawley rat", "conditions": "intravenous, 11.25 mg/kg", "half-life [h]": 4.81}
{"SMILES": "CNS(=O)(=O)c1ccc(Nc2ncc(C(F)(F)F)c([C@H]3CC[C@@](C)(O)CC3)n2)c(C)c1", "test system": "rat", "conditions": "intravenous, 2 mg/kg", "half-life [h]": 1.3}
{"SMILES": "NCCOCC(=O)N1CCC[C@H](C(=O)NCc2nc(-c3ccc(C(F)(F)F)cc3)cs2)C1", "test system": "male Sprague-Dawley rat", "conditions": "intravenous, 1 mg/kg", "half-life [h]": 4.4}
{"SMILES": "[2H]C([2H])([2H])NC(=O)c1cc(Oc2ccc(NC(=O)Nc3ccc(Cl)c(C(F)(F)F)c3)cc2)ccn1", "test system": "rat", "conditions": "oral, 40 mg/kg, single dose", "half-life [h]": 23.2}
{"SMILES": "CCOCC(=O)N1CCC[C@H](C(=O)NCc2nc(-c3ccc(C)nc3)cs2)C1", "test system": "male Sprague-Dawley rat", "conditions": "intravenous, 1 mg/kg", "half-life [h]": 2.1}
{"SMILES": "CC[C@@H]([C@H](C)O)n1ncn(-c2ccc(N3CCN(c4ccc(OC[C@@H]5CO[C@@](Cn6cncn6)(c6ccc(F)cc6F)C5)cc4)CC3)cc2)c1=O", "test system": "Sprague-Dawley rat", "conditions": "oral, 40 mg/kg", "half-life [h]": 15.7}
{"SMILES": "CNS(=O)(=O)c1ccc(Nc2ncc3cc(Cl)c(=O)n(C4CCCC4)c3n2)c(C)c1", "test system": "rat", "conditions": "intravenous, 2 mg/kg", "half-life [h]": 1.2}
{"SMILES": "O=C1CCC(N2Cc3cc(C4CCN(Cc5ccccc5)CC4)ccc3C2=O)C(=O)N1 (stereo not shown)", "test system": "male Sprague-Dawley rat", "conditions": "intravenous, 1 mg/kg", "half-life [h]": 4.29}
{"SMILES": "COc1cc(C2C3=C(COC3=O)N(CCO)c3cc4c(cc32)CCC4)cc(OC)c1OC (stereo not shown)", "test system": "female Sprague-Dawley rat", "conditions": "intraperitoneal, 50 mg/kg", "half-life [h]": 8.61}
{"SMILES": "CCONC(=O)N1CCC[C@H](C(=O)NCc2nc(-c3ccc(C#N)cc3)cs2)C1", "test system": "male Sprague-Dawley rat", "conditions": "oral, 3 mg/kg", "half-life [h]": 14}
{"SMILES": "CNS(=O)(=O)c1ccc(Nc2ncc(C(F)(F)F)c(N3CCC[C@](C)(O)C3)n2)c(C)c1", "test system": "rat", "conditions": "intravenous, 2 mg/kg", "half-life [h]": 0.8}
{"SMILES": "C1=C/COCc2cc(ccc2OCCN2CCCC2)Nc2nccc(n2)-c2cccc(c2)COC/1", "test system": "male Sprague-Dawley rat", "conditions": "oral, 36 mg/kg", "half-life [h]": 12.1}
{"SMILES": "C[C@]1(O)CCCN(c2nc(Nc3ccc(S(=O)(=O)N[C@H]4CC[C@H](CN5CCN(c6ccc(C7CCC(=O)NC7=O)cc6F)CC5)CC4)cc3F)ncc2C(F)(F)F)C1 (stereo partly shown)", "test system": "rat", "conditions": "intravenous, 2 mg/kg", "half-life [h]": 3.7}
{"SMILES": "CCCc1nc2c(C)cc(-c3nc4ccccc4n3C)cc2n1Cc1ccc(-c2ccccc2C(=O)O)cc1", "test system": "male Sprague-Dawley rat", "conditions": "oral, 8 mg/kg, single dose", "half-life [h]": 6.84}
{"SMILES": "CC(C)(N)COCC(=O)N1CCC[C@H](C(=O)NCc2nc(-c3ccc(C(F)(F)F)cc3)cs2)C1", "test system": "male Sprague-Dawley rat", "conditions": "intravenous, 1 mg/kg", "half-life [h]": 7.2}
{"SMILES": "[2H]c1cc(C)c(NC(=O)c2cnc(Nc3cc(N4CCC(O)CC4)nc(C)n3)s2)c(Cl)c1", "test system": "male Sprague-Dawley rat", "conditions": "intravenous, 1 mg/kg", "half-life [h]": 1.9}
{"SMILES": "CCCCC(=O)Nc1ccc(-c2ccc3ncn(CCC)c(=O)c3c2)cn1", "test system": "male rat", "conditions": "intravenous, 2.5 mg/kg", "half-life [h]": 0.582}
{"SMILES": "COCC(=O)N1CCC[C@H](C(=O)NCc2nc(-c3ccccc3)cs2)C1", "test system": "male Sprague-Dawley rat", "conditions": "intravenous, 1 mg/kg", "half-life [h]": 6}
{"SMILES": "C[C@]1(O)CCCN(c2nc(Nc3ccc(S(=O)(=O)N[C@H]4CC[C@H](CN5CCN(c6ccc(C7CCC(=O)NC7=O)c(F)c6)CC5)CC4)cc3F)ncc2C(F)(F)F)C1 (stereo partly shown)", "test system": "rat", "conditions": "intravenous, 2 mg/kg", "half-life [h]": 6}
